PostGolgi ctrl = growth inhibition of yeast control strain, primary screen, counter-screen for post-Golgi transport modulator project. AID 738, 2007. efflux-deficient yeast background strain, growth absorbance A615, 16 h. inhibition, % at 10 µM. actives 5% (n = 98,000)
Yeast growth inh = growth inhibitors of yeast BB579 in restrictive medium, primary screen, yeast lifespan-shortening project, S. cerevisiae; OD615, 48 h; inhibition, % at 10 µM; actives 0.51% (n = 140,000);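 active = inhibition above a set limit, 3 SD over the mean compound inhibition, cut at about 44% in these data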
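test system = yeast BB579 (DeaD) | buffer or medium = restrictive CSMM-D medium | doses = single compound dose of 10 µM, 0.25% DMSO final | times = 4 h preincubation and 48 h exposure at 30 °C | technique = culture absorbance at 615 nm | benchmarks = amphotericin B 10 µg/mL, positive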
Yeast lifespan up = compounds extending yeast replicative lifespan, primary screen, S. cerevisiae, OD615; inhibition of the nicotinamide effect, % at 10 µM; actives 0.68% (n = 130,000); S. cerevisiae growth with nicotinamide; deaD strain in restrictive glucose medium; AID 775, 2007;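 active = inhibition above a set limit, placed 3 SD over the median of all compounds, cut at about 26% in these data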;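 also: 0% = nicotinamide-treated wells and 100% = cells grown without nicotinamide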
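Measured by: optical density (absorbance) at 615 nm; System: modified budding yeast, DeaD strain; Medium: restrictive CSMM-D dextrose medium; Timing: 4 h preincubation then 48 h treatment at 30 °C.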
PostGolgi yeast = phenotypic screen on post-Golgi transport, primary screen | post-Golgi transport phenotypic cell assay | AID 739, 2007 | inhibition, % at 10 µM | actives 0.9% (n = 98,000);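 also: yeast cells grown in 1536-well plates; yeast grown about 18 h at 30C before absorbance read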
* = called active by the depositor; · = no result given. Many of the other results were omitted from the sample, so hits are more common in it than they were. Rule as the data show it, unless noted: active = inhibition above about 30%; inactive = the rest.

SMILES	PostGolgi ctrl	Yeast growth inh	Yeast lifespan up	PostGolgi yeast
CCCCn1c(SCC(N)=O)nc2ccc(N3CCOCC3)cc2c1=O	35*	-30	-8	-9
CC1CCCCN1S(=O)(=O)c1ccc(NC(=O)c2cccs2)cc1 (configuration not stated)	33*	-15	-7	-12
Cc1cccc2sc(NC(=O)c3cccc(S(=O)(=O)N4CCc5ccccc54)c3)nc12	·	-19	0	·
Cc1c(C(=O)NN)nc2ccccn12	·	-30	0	·
CC(=O)c1ccc(OCCn2cnc3ccccc32)cc1	·	9	-8	·
CN(C)CCN(Cc1ccccc1)c1ccnc(N(C)C)c1C#N	15	-49	-15	4
COc1nnc(-c2ccc(N3CCCCC3)c(NC(C)=O)c2)c2ccccc12	11	-46	-4	-1
COC(=O)c1ccc(C(=O)OC)c(NC(=O)CSc2cccc[n+]2[O-])c1	2	99*	-29	8
COC(=O)C(NC(=O)c1ccccc1Cl)(Nc1ncc(S(=O)(=O)c2ccc([N+](=O)[O-])cc2)s1)C(F)(F)F (configuration not stated)	0	-55	1	7
CC(=O)c1ccc(NC(=O)C2CCCN2S(=O)(=O)c2cccc3cccnc23)cc1 (configuration not stated)	31*	-1	-9	5
O=[N+]([O-])c1ccc(N2CCN(S(=O)(=O)c3ccc(Cl)cc3)CC2)cc1NCc1cccnc1	11	-33	-3	71*
OC1(c2ccc(F)cc2)CCN(Cc2nnnn2Cc2cccs2)CC1	9	-19	-9	14
Cn1c(C(C)(O)C(O)c2ccccc2)nc2ccccc21 (configuration not stated)	·	-23	6	·
Cc1ccc(Oc2nc(CN3CCOCC3)nc3sc4c(c23)CCC(C)C4)cc1C (configuration not stated)	·	81*	-8	·
CCC1CCCCN1S(=O)(=O)c1ccc(S(=O)(=O)N(Cc2cccs2)C2CC2)cc1 (configuration not stated)	7	-37	33*	10
O=C(C1CCCO1)N1CCN(c2ccc(F)cc2)CC1 (configuration not stated)	·	2	·	·
CCOC(=O)c1cnc(-n2nc(C)cc2C)nc1NC1CCCCC1	67*	98*	-13	87*
O=[N+]([O-])c1nn(-c2ccc3c(c2)OCCO3)n(O)c1=NCc1ccccc1Cl	44*	-42	-13	0
CC1CCCC(NS(=O)(=O)c2ccc3c(c2)OCCO3)C1C (configuration not stated)	55*	-42	-1	-7
Oc1ccccc1NCC(O)Cn1ccc2ccccc21 (configuration not stated)	37*	50*	5	16
CCn1c(SCC(=O)Nc2nc(-c3ccccc3)cs2)nnc1-c1ccccc1	58*	-48	-15	9
CCOC(=O)c1ccccc1NC(=O)CSc1nnc(COc2ccccc2C)n1C	38*	-10	4	2
CCC(C)C(NC(C)=O)C(=O)NC(=O)NC(c1ccccc1)c1ccccc1 (configuration not stated)	4	2	-11	2
CC(C)NC(=O)c1noc2cc([N+](=O)[O-])ccc12	-13	-21	-10	-3
Cc1noc(C)c1CSc1nnc(-c2ccccc2)n1N	0	-10	-10	4
SMILES	PostGolgi ctrl	Yeast growth inh	Yeast lifespan up	PostGolgi yeast
Cc1c(C#N)c2ccccc2n1CC(=O)N1CCCc2ccccc21	13	-57	-17	-6
O=C(c1ccccc1)c1sc(N2CCCCCC2)nc1-c1ccccc1	33*	-58	2	-5
CN(CCC#N)C(=O)CSc1ncnc2sc(-c3ccccc3)cc12	20	-70	-19	-5
NC(=O)c1ccsc1NC(=O)C1CCCN1S(=O)(=O)c1ccc(Cl)cc1 (configuration not stated)	36*	-63	-8	-7
CCc1cccc2c(C=C(C#N)C#N)cn(CC(=O)N3CCCCCC3)c12	18	-43	1	-8
COC(=O)C1=C(C)NC(C)=C(C(=O)OC)C1c1cn(-c2ccccc2)nc1-c1ccco1	69*	-26	6	25
C=CCn1c(C)cc(C(=O)CSc2nnc(NC(C)C)s2)c1C	12	-54	-6	-8
Cc1cc(NC(=O)c2ccc(S(=O)(=O)N3CCCC3)cc2)nc2c1c(=O)oc1ccccc12	12	-42	-8	4
COc1ccc(S(=O)(=O)Nc2ccc(S(=O)(=O)Nc3nc(C)cc(C)n3)cc2)cc1OC	32*	-27	-11	5

Compound activity (PubChem BioAssay)
